Measured values as given in ChEMBL document CHEMBL5390247, “Aryl azoles based scaffolds for disrupting tumor microenvironment” (Bioorg Med Chem, 2023).
Active and inactive are the calls of the source. The calls are words filed in the database; no cut-off is given here.

Assays:
HT-29 [1] = experiment: Antiproliferative activity against human HT-29 cells assessed as relative c-Myc protein expression at 100 uM incubated for 48 hrs by flow cytometry analysis relative to control; assay type: functional
HT-29 [2] = experiment: Immunomodulatory activity in human HT-29 cells co-cultured with interferon gamma-stimulated THP-1 cells assessed as induction of morphological changes by measuring cell shrinkage at 100 uM incubated for 48 hrs; assay type: functional, cell-based
In short: (§1)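 HT-29 cells co-cultured with IFN-γ-stimulated THP-1 cells and treated 48 h with compounds at 100 µM, with DMSO as control. Cell shrinkage and rounded morphology assessed by microscopy images.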

HT-29 [3] = experiment: Immunomodulatory activity in human HT-29 cells co-cultured with interferon gamma-stimulated THP-1 cells assessed as relative CD-47 protein expression in membrane at 100 uM incubated for 48 hrs by flow cytometry analysis relative to control; assay type: functional
HT-29 [4] = experiment: Antiproliferative activity against human HT-29 cells assessed as relative VEGFR-2 protein expression in whole cell at 100 uM incubated for 48 hrs by flow cytometry analysis relative to control; assay type: functional
HT-29 [5] = experiment: Antiproliferative activity against human HT-29 cells assessed as relative PD-L1 protein expression in whole cell at 100 uM incubated for 48 hrs by flow cytometry analysis relative to control; assay type: functional
HT-29 [6] = experiment: Antiproliferative activity against human HT-29 cells assessed as relative VEGFR-2 protein expression in membrane at 100 uM incubated for 48 hrs by flow cytometry analysis relative to control; assay type: functional
[7] = Toxicity against interferon gamma-stimulated human THP-1 monocyte cells co-cultured with human HT-29 cells assessed as reduction in cell viability at 100 uM incubated for 48 hrs by flow cytometry analysis; assay type: cell-based; conditions: thp-1, 48 h
In short: (§2)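 HT-29 cells at 10^5/well seeded and grown 24 h. Medium then replaced with medium containing IFN-γ (10 ng/ml), 5 × 10^5 THP-1 cells/well and compound at 100 µM; DMSO used as control. After 48 h, THP-1 cells collected from supernatant and cancer cells by trypsinisation. Both fixed in 4% paraformaldehyde and counted by flow cytometry relative to control.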

HT-29 [8] = experiment: Immunomodulatory activity in human HT-29 cells co-cultured with interferon gamma-stimulated THP-1 cells assessed as induction of morphological changes by measuring rounded cell morphology at 100 uM incubated for 48 hrs; assay type: functional, cell-based; in short: as §1
HT-29 [9] = experiment: Immunomodulatory activity in human HT-29 cells co-cultured with interferon gamma-stimulated THP-1 cells assessed as relative PD-L1 protein expression in membrane at 100 uM incubated for 48 hrs by flow cytometry analysis relative to control; assay type: functional
HT-29 [10] = experiment: Antiproliferative activity against human HT-29 cells assessed as relative PD-L1 protein expression in membrane at 100 uM incubated for 48 hrs by flow cytometry analysis relative to control; assay type: functional
HT-29 [11] = experiment: Immunomodulatory activity in human HT-29 cells co-cultured with interferon gamma-stimulated THP-1 cells assessed as reduction in number of cells at 100 uM incubated for 48 hrs; assay type: functional, cell-based; in short: as §2
HT-29 [12] = experiment: Immunomodulatory activity in human HT-29 cells co-cultured with interferon gamma-stimulated THP-1 cells assessed as cell viability at 100 uM incubated for 48 hrs by flow cytometry analysis relative to control; assay type: functional; conditions: read-out: Activity; in short: as §2
HT-29 [13] = experiment: Immunomodulatory activity in human HT-29 cells co-cultured with interferon gamma-stimulated THP-1 cells assessed as inhibition of cell growth at 100 uM incubated for 48 hrs by flow cytometry analysis relative to control; assay type: functional; in short: as §2

Structure (SMILES)	Activity (HT-29 [1]) [%]	Activity (HT-29 [2])	Activity (HT-29 [3]) [%]	Activity (HT-29 [4]) [%]	Activity (HT-29 [5]) [%]	Activity (HT-29 [6]) [%]	Activity [7]	Activity (HT-29 [8])	Activity (HT-29 [9]) [%]	Activity (HT-29 [10]) [%]	Activity (HT-29 [11])	viability at 100 µM (HT-29 [12]) [%]	inhibition at 100 µM (HT-29 [13]) [%]
COc1ccccc1Cn1nnc(-c2cccc([N+](=O)[O-])c2)n1	86	Active	85	55	92	>100	Non-Toxic	Active	93	89	Active	65	
Cc1ccc(Cn2cc(-c3cccc(N)c3)nn2)cc1			101				Non-Toxic		144			73	
Cc1ccccc1Cn1nnc(-c2cccc([N+](=O)[O-])c2)n1	91		75	72	94	>100	Non-Toxic		165	64		56	
Nc1cccc(-c2cn(Cc3ccccc3)nn2)c1			103				Non-Toxic		109			78	
O=[N+]([O-])c1cccc(-c2nnn(Cc3ccccc3)n2)c1	82		71	>100	>100	>100	Non-Toxic		150	66		32	
Cc1ccccc1Cn1nnc(-c2cccc(N)c2)n1			75				Non-Toxic		103			25	> 70
O=[N+]([O-])c1cccc(-c2nnn(Cc3cccc(Br)c3)n2)c1	76		93	60	88	100	Non-Toxic		106	>100		31	> 70
O=[N+]([O-])c1cccc(-c2nnn(Cc3ccccc3Br)n2)c1	90		85	75	97	>100	Non-Toxic		94	>100		43	
Cc1cccc(Cn2nnc(-c3cccc([N+](=O)[O-])c3)n2)c1	89		73	84	97	>100	Non-Toxic		166	65		42	
Nc1cccc(-c2cn(Cc3cccc(Br)c3)nn2)c1			95				Non-Toxic		137			9	> 90
COc1cccc(Cn2cc(-c3cccc(N)c3)nn2)c1			89				Non-Toxic		113			33	
